Xi reactivation: reactivates the inactive X chromosome in mouse fibroblasts. activation, % at 7.58 µM. XiGFP mouse fibroblasts, % GFP-positive cells imaging, 3 d; cells co-treated with 5-aza-dC sensitizer; scaled so ellipticine positive control = 100%. 360,000 compounds, 0.055% hits. AID 743238;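 active means mean normalized replicate activation at least 10% and every replicate at or above 10%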;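 further: 0% = median of on-plate neutral control wells and 100% = ellipticine 6 µM median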
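Assay system – SV40-immortalized XiGFP fibroblast cells, line 68-5-11 · Buffer or medium – DMEM supplemented with 5-aza-dC as sensitizing agent · Dosing – one concentration, pinned · Benchmarks – positive control ellipticine, 6 µM final · Times – 3 days compound exposure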
E-selectin induc: induces E-selectin expression in human endothelial cells; HUVEC E-selectin immunofluorescence imaging; normalized: neutral wells 0, TNF-alpha wells 100; activation, % at 7.58 µM; 260,000 compounds, 0.37% hits; AID 686992;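 active means mean E-selectin-positive cell signal at least 10% of the positive control, reached in at least 60% of replicates, without over 20% cell loss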
Target sequence (P16581 whole entry, looked up): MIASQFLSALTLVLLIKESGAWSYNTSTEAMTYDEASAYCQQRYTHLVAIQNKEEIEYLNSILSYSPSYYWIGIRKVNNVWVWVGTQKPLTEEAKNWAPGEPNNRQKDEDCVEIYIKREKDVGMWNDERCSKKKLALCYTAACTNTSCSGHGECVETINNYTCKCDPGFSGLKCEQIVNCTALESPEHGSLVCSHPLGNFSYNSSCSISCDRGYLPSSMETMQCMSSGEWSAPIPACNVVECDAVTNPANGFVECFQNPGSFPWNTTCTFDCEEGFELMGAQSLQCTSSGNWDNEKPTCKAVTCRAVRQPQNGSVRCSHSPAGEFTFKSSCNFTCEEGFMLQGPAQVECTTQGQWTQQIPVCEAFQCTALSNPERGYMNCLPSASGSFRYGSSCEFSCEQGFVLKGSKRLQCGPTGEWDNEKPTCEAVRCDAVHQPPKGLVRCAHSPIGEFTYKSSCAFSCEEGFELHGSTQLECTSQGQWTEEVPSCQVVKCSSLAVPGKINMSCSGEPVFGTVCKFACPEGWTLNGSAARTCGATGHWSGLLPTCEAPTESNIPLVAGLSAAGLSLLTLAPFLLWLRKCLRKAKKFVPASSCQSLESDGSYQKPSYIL
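Assay system: HUVEC primary endothelial cells. Input: 3,000 HUVEC seeded per well. Doses: one compound dose added by pin transfer. Read-out basis: % PE-positive cells. Benchmarks: TNF-alpha high, DMSO low. Detection: immunofluorescence imaging. Buffer or medium: EGM-2, gelatin.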
* marks the source's active call; other numbers are inactive results; x = not tested or not shown. The sample as a whole holds a higher share of hits than the screen did.

SMILES | Xi reactivation | E-selectin induc
CCCCNc1nc2sc3c(c2c(=O)n1-c1cccc(Cl)c1)CCN(C)C3 | 0.1 | x
O=C(N[C@@H](Cc1ccccc1)c1nc2ccccc2[nH]1)c1ccc([N+](=O)[O-])cc1 | 0.3 | x
COc1ccccc1CNC(=O)C[C@H]1C[C@H]2c3cc(NC(=O)c4cccnc4)ccc3O[C@H]2[C@@H](CO)O1 | 0.0 | -0.5
CCCC(=O)Nc1ccc(-c2cn3cccnc3n2)cc1 | 0.0 | -0.1
O=C(Nc1ccccc1F)N[C@@H]1CC[C@@H](CCNS(=O)(=O)c2ccc(F)cc2)O[C@H]1CO | 0.1 | 0.7
Cc1c(CC(=O)NCCC(=O)O)c(=O)oc2cc3occ(-c4ccccc4)c3cc12 | 0.2 | 40.1*
CCC(=O)Nc1ccc2c(c1)OC[C@@H](C)N(C(=O)C1CCC1)C[C@@H](C)[C@@H](OC)CN(C)C2=O | -0.1 | -0.1
C[C@@H]1CN([C@@H](C)CO)C(=O)c2cc(NC(=O)CCN3CCOCC3)ccc2O[C@@H]1CN(C)Cc1ccc(Cl)c(Cl)c1 | 2.8 | -1.4
CC(CN1CCCC1)OC(=O)c1ccccc1Cl (stereo not drawn) | -0.2 | x
OC(CSc1ccc(F)cc1)CN1CCN(c2ccccc2)CC1 (stereo not drawn) | 0.0 | 56.1*
Cc1cccc(NC(=O)CSc2ncnc3c2oc2ccccc23)c1 | 0.1 | -0.2
COc1ccc(S(=O)(=O)N(C)C[C@H]2Oc3ccc(NC(=O)Nc4ccc5c(c4)OCO5)cc3CC(=O)N([C@@H](C)CO)C[C@@H]2C)cc1 | -0.2 | -17.3
C[C@H](CO)N1C[C@H](C)[C@@H](CN(C)C)Oc2ccc(NC(=O)CCCN(C)C)cc2CC1=O | -0.9 | 204.1*
C[C@@H]1CCCCO[C@@H](CN(C)C(=O)c2ccncc2)[C@H](C)CN([C@H](C)CO)C(=O)c2cc(NC(=O)CCC(F)(F)F)ccc2O1 | 0.0 | 0.1
OC(Cc1ccccc1)c1ncc(-c2ccc(Cl)cc2)[nH]1 (stereo not drawn) | 0.0 | 0.3
C[C@H](CO)N1C[C@H](C)[C@H](CN(C)Cc2ccc(C(=O)O)cc2)Oc2c(NS(=O)(=O)c3ccc(F)cc3)cccc2C1=O | -0.3 | 0.9
Cn1c(=O)c2[nH]c(-c3ccc(S(=O)(=O)O)cc3)nc2n(C)c1=O | 23.2* | 0.9
Cc1ccccc1N(CC(=O)NC1CCCCC1)C(=O)CNC(=O)c1cccs1 | 0.4 | 44.9*
Cc1nn(CCS(=O)(=O)c2ccc(Cl)cc2)c(C)c1Br | 0.2 | 78.4*
CO[C@H]1CN(C)C(=O)c2ccc(NS(=O)(=O)c3ccccc3)cc2OC[C@@H](C)N(Cc2ccccn2)C[C@@H]1C | 0.2 | 0.0
COc1ccc(S(=O)(=O)N(C)C[C@@H]2Oc3ccc(NC(=O)c4ccncc4)cc3C(=O)N([C@@H](C)CO)C[C@H]2C)cc1 | -0.1 | -15.2
COc1ccccc1-c1ccc2n(c1=O)C[C@@H]1[C@@H](CO)[C@H](C(=O)N3CCCCC3)N(C)[C@H]21 | 0.3 | 0.1
COCCNC(=O)C[C@H]1C[C@H]2c3cc(NC(=O)C4CCC4)ccc3O[C@H]2[C@@H](CO)O1 | 0.3 | 0.6
COC(=O)/C=C1\N/C(=N\c2nc(C)cc(C)n2)N(c2ccccc2)C1=O | -0.1 | 1.2
Cc1ccc(S(=O)(=O)N[C@@H](Cc2ccccc2)C(=O)N2CCC(C(=O)N[C@@H](CCC(N)=O)C(=O)O)CC2)cc1 | 0.2 | 65.9*
SMILES | Xi reactivation | E-selectin induc
COc1ccc(S(=O)(=O)N(C)C[C@H]2Oc3ccc(NC(=O)c4ccncc4)cc3C(=O)N([C@H](C)CO)C[C@@H]2C)cc1 | 0.1 | 53.6*
OCC(O)CN1CCN(c2ccccc2)CC1 (stereo not drawn) | 0.1 | 0.0
COc1ccc(C(=O)N(CCc2ccccc2)Cc2ccccc2)c(OC)n1 | 0.3 | 30.2*
COc1ccc2c3c(n(C)c2c1)[C@H](CO)N(C(=O)Nc1ccccc1F)CC31CN(C)C1 | 0.2 | 0.0
C[C@@H]1CCCCO[C@H](CN(C)C(=O)c2ccncc2)[C@H](C)CN([C@H](C)CO)C(=O)c2cc(NS(C)(=O)=O)ccc2O1 | -0.9 | 0.1
CC(C)NC(=O)Nc1ccc2c(c1)C(=O)N([C@@H](C)CO)C[C@H](C)[C@@H](CN(C)Cc1ccc(C(F)(F)F)cc1)O2 | 0.0 | 89.1*
O=C(C[C@@H]1CC[C@H]2[C@@H](COC[C@@H](O)CN2C(=O)Nc2ccccc2)O1)NCCCN1CCOCC1 | -0.1 | 0.1
Nc1c(Br)cc(Br)c2c1C(=O)c1c(cccc1S(=O)(=O)O)C2=O | 0.4 | 123.9*
